Assay results reported in publication PMC3781598 (Pharmaceutical research, 2013).

Assays:
hERG = hERG (Homo sapiens, UniProt Q12809); experiment: hERG patch clamp assay; format: cell-based; details: for inhibition at 10 µM: human
In short: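 hERG inhibition by patch clamp, measured as block of the tail current. Highest test concentration was 10 μM.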

[1] = Metabolic stability in lung microsomes; format: in vitro ADME; details: human lung microsomes, 1 μM, 20-minute incubation
In short: (§1)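 Pooled liver or lung microsomes (male B6C2F1 mouse, male Sprague-Dawley rat, human) at 1.0 mg protein/ml in 50 mM potassium phosphate pH 7.4, 3 mM MgCl2, 1 mM EDTA. […] Stopped at 0, 5, 10, 20 min with acetonitrile containing antipyrene, then LC/MS/MS. Single-exponential kel gave T1/2. CLint = kel × incubation volume/mg protein.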

[2] = Metabolic stability in lung microsomes; format: in vitro ADME, male B6C2F1 mouse; details: for half-life at 1 μM / microsomal CLint at 1 μM: male, B6C2F1, mouse, lung microsomes, pH 7.4; for Percent Loss of Substrate: mouse lung microsomes, 1 μM, 20-minute incubation
In short: as §1

[3] = Metabolic stability in liver microsomes; format: in vitro ADME, male Sprague-Dawley rat; details: for half-life at 1 μM / microsomal CLint at 1 μM: male, Sprague-Dawley, rat, liver microsomes, pH 7.4; for Percent Loss of Substrate: rat liver microsomes, 1 μM, 20-minute incubation
In short: as §1

CYP2C8 = target: T1, CYP2C8 (Homo sapiens, UniProt P10632); experiment: Metabolic stability phenotyping with recombinantly expressed CYPs; format: in vitro ADME; details: recombinant CYP2C8, pH 7.4
T1 sequence (P10632 1-490): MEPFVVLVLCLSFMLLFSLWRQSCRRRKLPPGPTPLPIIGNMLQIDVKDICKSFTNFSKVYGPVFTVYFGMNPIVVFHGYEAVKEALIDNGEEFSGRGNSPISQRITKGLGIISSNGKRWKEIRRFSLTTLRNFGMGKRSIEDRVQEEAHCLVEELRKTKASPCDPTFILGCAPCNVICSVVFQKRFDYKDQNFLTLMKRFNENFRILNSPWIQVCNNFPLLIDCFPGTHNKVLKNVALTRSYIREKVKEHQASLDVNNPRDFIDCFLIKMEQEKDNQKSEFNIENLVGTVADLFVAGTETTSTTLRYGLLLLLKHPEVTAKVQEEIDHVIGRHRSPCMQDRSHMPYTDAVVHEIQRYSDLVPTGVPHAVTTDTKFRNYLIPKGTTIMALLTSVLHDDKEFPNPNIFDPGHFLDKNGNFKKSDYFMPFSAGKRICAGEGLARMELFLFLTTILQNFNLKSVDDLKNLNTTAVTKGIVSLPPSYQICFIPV
In short: (§2)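 Each recombinant human CYP at 100 pmol/ml with 1 μM test compound in potassium phosphate pH 7.4, 3.33 mM MgCl2. Prewarmed 10 min at 37 °C, then started with NADPH regenerating system; no-NADPH buffer controls. Aliquots at 0–45 min quenched in methanol with buspirone internal standard. MS peak-area ratios gave ln(ratio)-vs-time slope, converted to T1/2. Duplicates.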

CYP2D6 = CYP2D6 (Homo sapiens, UniProt P10635); experiment: as above; format: in vitro ADME; details: recombinant CYP2D6, pH 7.4
Chain of CYP2D6 (P10635 whole entry): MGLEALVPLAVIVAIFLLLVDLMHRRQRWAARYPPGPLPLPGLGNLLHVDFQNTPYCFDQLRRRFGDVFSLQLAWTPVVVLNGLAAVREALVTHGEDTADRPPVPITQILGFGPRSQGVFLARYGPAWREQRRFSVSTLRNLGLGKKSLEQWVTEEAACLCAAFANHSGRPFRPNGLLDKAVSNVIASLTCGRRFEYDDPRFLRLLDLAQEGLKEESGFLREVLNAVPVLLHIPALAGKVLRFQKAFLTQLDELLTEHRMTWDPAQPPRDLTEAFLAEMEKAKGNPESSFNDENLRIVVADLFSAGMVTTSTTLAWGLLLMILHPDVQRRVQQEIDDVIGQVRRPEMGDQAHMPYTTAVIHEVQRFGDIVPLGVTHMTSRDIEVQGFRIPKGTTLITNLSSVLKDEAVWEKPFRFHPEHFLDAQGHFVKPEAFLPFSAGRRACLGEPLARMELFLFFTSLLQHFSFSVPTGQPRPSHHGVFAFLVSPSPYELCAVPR
In short: as §2

CYP2C19 = CYP2C19 (Homo sapiens, UniProt P33261); experiment: as above; format: in vitro ADME; details: recombinant CYP2C19, pH 7.4
Chain of CYP2C19 (P33261 whole entry): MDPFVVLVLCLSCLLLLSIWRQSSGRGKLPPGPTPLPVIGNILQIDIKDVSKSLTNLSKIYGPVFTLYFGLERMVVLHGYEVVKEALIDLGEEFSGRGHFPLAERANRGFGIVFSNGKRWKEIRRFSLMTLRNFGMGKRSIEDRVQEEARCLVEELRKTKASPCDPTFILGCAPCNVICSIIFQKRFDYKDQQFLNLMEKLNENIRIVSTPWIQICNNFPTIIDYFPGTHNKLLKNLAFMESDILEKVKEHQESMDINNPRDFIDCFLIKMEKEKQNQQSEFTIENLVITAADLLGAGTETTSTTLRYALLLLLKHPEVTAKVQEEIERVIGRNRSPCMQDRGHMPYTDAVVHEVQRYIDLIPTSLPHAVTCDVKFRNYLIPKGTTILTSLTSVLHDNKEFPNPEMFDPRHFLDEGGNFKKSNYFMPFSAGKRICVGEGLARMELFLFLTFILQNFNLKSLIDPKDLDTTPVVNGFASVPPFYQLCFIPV
In short: as §2

CYP2B6 = target: T2, CYP2B6 (Homo sapiens, UniProt P20813); experiment: as above; format: in vitro ADME; details: recombinant CYP2B6, pH 7.4
T2 sequence (P20813 1-491): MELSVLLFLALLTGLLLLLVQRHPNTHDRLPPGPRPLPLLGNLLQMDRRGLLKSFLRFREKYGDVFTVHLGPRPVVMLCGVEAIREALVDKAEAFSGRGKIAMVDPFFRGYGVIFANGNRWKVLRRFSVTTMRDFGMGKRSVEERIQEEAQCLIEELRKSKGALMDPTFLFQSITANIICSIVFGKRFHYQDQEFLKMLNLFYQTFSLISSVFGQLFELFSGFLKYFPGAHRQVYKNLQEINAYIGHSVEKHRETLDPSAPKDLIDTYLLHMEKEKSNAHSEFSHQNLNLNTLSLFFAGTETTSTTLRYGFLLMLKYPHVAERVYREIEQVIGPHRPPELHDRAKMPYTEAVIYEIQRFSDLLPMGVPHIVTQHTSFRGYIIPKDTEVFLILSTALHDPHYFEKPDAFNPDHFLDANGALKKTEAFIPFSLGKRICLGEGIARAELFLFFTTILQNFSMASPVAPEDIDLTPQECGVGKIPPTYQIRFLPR
In short: as §2

CYP2A6 / CYP2A13 = experiment: Coumarin metabolism assay; details: human, pH 7.4, probe coumarin (7-hydroxylation), Selectivity Ki (2A6)/ Ki (2A13), ratio of the CYP2A6 value to the CYP2A13 value
human CYP2A13 = target: T3, human CYP2A13 (Homo sapiens, UniProt Q16696); experiment: Coumarin metabolism assay
T3 sequence (Q16696 with tags, fused parts or gaps limits assumed): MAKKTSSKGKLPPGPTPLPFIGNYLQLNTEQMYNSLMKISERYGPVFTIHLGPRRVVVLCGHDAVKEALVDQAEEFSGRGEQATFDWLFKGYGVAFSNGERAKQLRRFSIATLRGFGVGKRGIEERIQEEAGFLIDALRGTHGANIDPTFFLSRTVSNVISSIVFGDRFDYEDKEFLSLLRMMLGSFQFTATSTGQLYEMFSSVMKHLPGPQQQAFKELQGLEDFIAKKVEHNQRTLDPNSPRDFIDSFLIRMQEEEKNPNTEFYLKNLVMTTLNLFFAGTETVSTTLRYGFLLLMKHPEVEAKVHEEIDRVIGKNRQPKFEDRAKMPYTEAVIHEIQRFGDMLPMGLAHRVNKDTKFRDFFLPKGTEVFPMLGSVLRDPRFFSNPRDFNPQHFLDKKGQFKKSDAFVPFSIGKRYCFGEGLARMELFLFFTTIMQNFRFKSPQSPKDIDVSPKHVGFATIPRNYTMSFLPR

[4] = Metabolic stability in knockout mouse lung microsomes; format: in vitro ADME
In short: (§3)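 Microsomes from B6 Cyp2a(4/5)bgs-null (CYP2A/CYP2B knockout) or side-by-side wild-type mouse lung and liver, at 0.1 mg protein/ml. Buffer was 50 mM potassium phosphate pH 7.4, 3 mM MgCl2, 1 mM EDTA. […] Parent loss by LC/MS/MS. Single-exponential kel converted to T1/2; CLint = kel × volume/mg protein.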

[5] = Metabolic stability in wild type mouse lung microsomes; format: in vitro ADME; details: pH 7.4
In short: as §3

[6] = Metabolic stability in wild type mouse liver microsomes; format: in vitro ADME; details: pH 7.4
In short: as §3

[7] = B6 Cyp2a(4/5)bgs-Null, mouse, lung microsomes from knockout mice, pH 7.4

Chain of hERG (Q12809 whole entry): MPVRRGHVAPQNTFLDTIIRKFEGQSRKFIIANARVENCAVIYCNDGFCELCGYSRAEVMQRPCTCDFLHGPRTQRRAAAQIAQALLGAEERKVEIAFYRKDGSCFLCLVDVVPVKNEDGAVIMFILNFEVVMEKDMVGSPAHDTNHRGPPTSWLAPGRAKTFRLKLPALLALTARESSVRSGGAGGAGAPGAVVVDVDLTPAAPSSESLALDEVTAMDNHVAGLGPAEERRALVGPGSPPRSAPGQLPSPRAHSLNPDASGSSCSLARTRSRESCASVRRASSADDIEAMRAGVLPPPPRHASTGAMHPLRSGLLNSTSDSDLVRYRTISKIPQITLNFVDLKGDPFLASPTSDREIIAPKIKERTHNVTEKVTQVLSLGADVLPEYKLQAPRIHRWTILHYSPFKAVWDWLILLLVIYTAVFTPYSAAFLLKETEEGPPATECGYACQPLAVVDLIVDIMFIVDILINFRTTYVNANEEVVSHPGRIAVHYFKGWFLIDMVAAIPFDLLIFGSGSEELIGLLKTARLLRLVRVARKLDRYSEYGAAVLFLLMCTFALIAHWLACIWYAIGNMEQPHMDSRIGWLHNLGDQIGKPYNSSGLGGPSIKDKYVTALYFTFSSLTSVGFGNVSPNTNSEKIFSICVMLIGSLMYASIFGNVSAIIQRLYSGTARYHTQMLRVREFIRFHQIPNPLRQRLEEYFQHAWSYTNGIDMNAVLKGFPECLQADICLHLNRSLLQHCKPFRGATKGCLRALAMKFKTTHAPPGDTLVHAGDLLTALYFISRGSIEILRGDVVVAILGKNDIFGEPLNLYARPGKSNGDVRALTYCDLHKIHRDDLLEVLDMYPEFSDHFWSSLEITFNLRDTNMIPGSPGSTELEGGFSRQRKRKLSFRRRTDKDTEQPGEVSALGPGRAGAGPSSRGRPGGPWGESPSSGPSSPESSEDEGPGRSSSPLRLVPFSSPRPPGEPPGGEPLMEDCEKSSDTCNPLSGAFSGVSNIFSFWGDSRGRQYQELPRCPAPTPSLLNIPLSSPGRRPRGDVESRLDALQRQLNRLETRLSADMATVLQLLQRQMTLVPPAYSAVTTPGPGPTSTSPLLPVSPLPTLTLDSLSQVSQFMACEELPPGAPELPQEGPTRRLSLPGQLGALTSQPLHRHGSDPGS

Percent Loss of Substrate [1] | half-life at 1 μM [2] [min] | microsomal CLint at 1 μM [2] [µL/min/mg] | Percent Loss of Substrate [2] [%] | half-life at 1 μM [3] [min] | microsomal CLint at 1 μM [3] [µL/min/mg] | Percent Loss of Substrate [3] [%] | half-life at 1 μM (CYP2C8) [min] | half-life at 1 μM (CYP2D6) [min] | half-life at 1 μM (CYP2C19) [min] | half-life at 1 μM (CYP2B6) [min] | Ki (human CYP2A13) [µM] | Compound | IC50 (hERG) [µM] | inhibition at 10 µM (hERG) [%] | selectivity ratio at 10 min (CYP2A6 / CYP2A13) | further results
No Loss/No Loss | 1.6 | 433 | 99.9 | 4.7 | 149 | 96.7 | 62 | 61 | 13 | < 5 | 39.7 ± 4.3 | Clc1ccccc1CN1CCOCC1 [Compound 3, 4-(2-chlorobenzyl)morpholine] | > 10 | 13.9 | ≥ 25 | 
No Loss/No Loss | 1.3 | 551 | 100 | 4 | 173 | 97.3 | 51 | 78 | 18 | < 5 | 38.1 | Fc1cccc(Cl)c1CN1CCOCC1 [Compound 7, 4-(2-chloro-6-fluorobenzyl)morpholine] | > 10 | 24.8 | 7.5 | increase in metabolic stability, transgenic vs wild type lung microsomes ([4]; 0.1 mg/ml protein): 5 fold; half-life at 1 μM [4, 7]: 669 min; microsomal CLint at 1 μM [4, 7]: 10.4 µL/min/mg; half-life at 1 μM [5]: 124 min; microsomal CLint at 1 μM [5]: 55.7 µL/min/mg; half-life at 1 μM [6]: 73 min; microsomal CLint at 1 μM [6]: 95.3 µL/min/mg
